Results published in ChEMBL document CHEMBL1128267, “Dicationic diarylfurans as anti-Pneumocystis carinii agents” (J Med Chem, 1995).

Legend:
Pneumocystis carinii [1] = assay: In vivo activity against pneumocystis carinii was determined as toxicity which indicates the death of animals at a dose of 4.8 uM/Kg/day; assay type: organism-based
Procedure, shortened: (§1)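 Dosing intravenous unless otherwise noted; daily dose in μM/kg/day. Toxicity graded on a numerical severity scale where higher scores mean more severe toxicity and scores above 2 mean some animals died.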

[2] = target: DNA topoisomerase II (Giardia lamblia); assay: Inhibitory activity for 50% on topoisomerase II isolated from Giardia lamblia
Giardia intestinalis = assay: Inhibitory activity for 50% on growth of Giardia lamblia in cell culture; assay type: functional, organism-based; settings: Giardia duodenalis
Pneumocystis carinii [3] = assay: In vivo activity against pneumocystis carinii was determined as toxicity which indicates the death of animals and counted cysts in a blinding protocol in lung tissue reported as % of saline treated control at a dose of 4.8 uM/Kg/day; assay type: organism-based
Procedure, shortened: (§2)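 Dosed intravenously unless otherwise marked (some oral). Toxicity graded on a severity scale where larger values are more severe and values above 2 mean some animals died. Cysts in lung tissue counted under a blinded protocol and expressed as percent of saline-treated controls.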

Pneumocystis carinii [4] = assay: In vivo activity against pneumocystis carinii was determined as toxicity which indicates the death of animals and counted uM/Kg/day; assay type: organism-based; procedure, shortened: as §2
Pneumocystis carinii [5] = assay: In vivo activity against pneumocystis carinii was determined as toxicity which indicates the death of animals at a dose of 0.18 uM/Kg/day; assay type: organism-based; procedure, shortened: as §1
Pneumocystis carinii [6] = assay: In vivo activity against pneumocystis carinii was determined as toxicity which indicates the death of animals at a dose of 2.3 uM/Kg/day; assay type: organism-based; procedure, shortened: as §1
Pneumocystis carinii [7] = assay: In vivo activity against pneumocystis carinii was determined as toxicity which indicates the death of animals and counted cysts in a blinding protocol in lung tissue reported as % of saline treated control at a dose of 2.3 uM/Kg/day; assay type: organism-based; procedure, shortened: as §2
Pneumocystis carinii [8] = assay: In vivo activity against pneumocystis carinii was determined as toxicity which indicates the death of animals at a dose of 9.2 uM/Kg/day; assay type: organism-based; procedure, shortened: as §1
Pneumocystis carinii [9] = assay: In vivo activity against pneumocystis carinii was determined as toxicity which indicates the death of animals and counted cysts in a blinding protocol in lung tissue reported as % of saline treated control at a dose of 9.2 uM/Kg/day; assay type: organism-based; procedure, shortened: as §2
Pneumocystis carinii [10] = assay: In vivo activity against pneumocystis carinii was determined as toxicity which indicates the death of animals at a dose of 10.9 uM/Kg/day; assay type: organism-based; procedure, shortened: as §1
Pneumocystis carinii [11] = assay: In vivo activity against pneumocystis carinii was determined as toxicity which indicates the death of animals and counted cysts in a blinding protocol in lung tissue reported as % of saline treated control at a dose of 10.9 uM/Kg/day); assay type: organism-based; procedure, shortened: as §2
Pneumocystis carinii [12] = assay: In vivo activity against pneumocystis carinii was determined as toxicity which indicates the death of animals and counted cysts in a blinding protocol in lung tissue reported as % of saline treated control at a dose of 13.3 (uM/kg/day); assay type: organism-based; procedure, shortened: as §2
Pneumocystis carinii [13] = assay: In vivo activity against pneumocystis carinii was determined as toxicity which indicates the death of animals at a dose of 66.3 (uM/kg/day); assay type: organism-based; procedure, shortened: as §1
Pneumocystis carinii [14] = assay: In vivo activity against pneumocystis carinii was determined as toxicity which indicates the death of animals and counted cysts in a blinding protocol in lung tissue reported as % of saline treated control at a dose of 0.027 (uM/kg/day); assay type: organism-based; procedure, shortened: as §2
Pneumocystis carinii [15] = assay: In vivo activity against pneumocystis carinii was determined as toxicity which indicates the death of animals and counted cysts in a blinding protocol in lung tissue reported as % of saline treated control at a dose of 2.7 (uM/kg/day); assay type: organism-based; procedure, shortened: as §2
Pneumocystis carinii [16] = assay: In vivo activity against pneumocystis carinii was determined as toxicity which indicates the death of animals and counted cysts in a blinding protocol in lung tissue reported as % of saline treated control at a dose of 66.3 (uM/kg/day); assay type: organism-based; procedure, shortened: as §2
Pneumocystis carinii [17] = assay: In vivo activity against pneumocystis carinii was determined as toxicity which indicates the death of animals at a dose of 0.027 (uM/kg/day); assay type: organism-based; procedure, shortened: as §1
Pneumocystis carinii [18] = assay: In vivo activity against pneumocystis carinii was determined as toxicity which indicates the death of animals at a dose of 2.7 (uM/kg/day); assay type: organism-based; procedure, shortened: as §1
Pneumocystis carinii [19] = assay: In vivo activity against pneumocystis carinii was determined as toxicity which indicates the death of animals at a dose of 13.3 (uM/kg/day); assay type: organism-based; procedure, shortened: as §1
Pneumocystis carinii [20] = assay: In vivo activity against pneumocystis carinii was determined as toxicity which indicates the death of animals at a dose of 0.27 (uM/kg/day); assay type: organism-based; procedure, shortened: as §1
Pneumocystis carinii [21] = assay: In vivo activity against pneumocystis carinii was determined as toxicity which indicates the death of animals and counted cysts in a blinding protocol in lung tissue reported as % of saline treated control at a dose of 0.27 (uM/kg/day); assay type: organism-based; procedure, shortened: as §2
Pneumocystis carinii [22] = assay: In vivo activity against pneumocystis carinii was determined as toxicity which indicates the death of animals and counted cysts in a blinding protocol in lung tissue reported as % of saline treated control at a dose of 23.3 uM/Kg/day; assay type: organism-based; procedure, shortened: as §2
Pneumocystis carinii [23] = assay: In vivo activity against pneumocystis carinii was determined as toxicity which indicates the death of animals at a dose of 23.3 uM/Kg/day; assay type: organism-based; procedure, shortened: as §2
Pneumocystis carinii [24] = assay: In vivo activity against pneumocystis carinii was determined as toxicity which indicates the death of animals at a dose of 22.1 (uM/kg/day); assay type: organism-based; procedure, shortened: as §1
Pneumocystis carinii [25] = assay: In vivo activity against pneumocystis carinii was determined as toxicity which indicates the death of animals and counted cysts in a blinding protocol in lung tissue reported as % of saline treated control at a dose of 22.1 (uM/kg/day); assay type: organism-based; procedure, shortened: as §2

For `Cl.Cl.OCCN1CCN=C1c1ccc(-c2ccc(-c3ccc(C4=NCCN4CCO)cc3)o2)cc1`, the “No. of dead animals” value (Pneumocystis carinii [1]) was 3, the IC50 [2] was 20 µM and the IC50 (Giardia intestinalis) was 4600 nM. For the same compound, the Control (Pneumocystis carinii [3]) was 107.3%.

In the case of `Cl.Cl.c1cc(-c2ccc(-c3ccc(C4=NCCCCN4)cc3)o2)ccc1C1=NCCCCN1`, the Control (Pneumocystis carinii [4]) is reported as 115.4%, the “No. of dead animals” value (Pneumocystis carinii [5]) is reported as 0 and the IC50 [2] is reported as 1.5 µM. The “No. of dead animals” value (Pneumocystis carinii [6]) was 3, the IC50 (Giardia intestinalis) was 930 nM and the Control (Pneumocystis carinii [7]) was 2.9%.

With `Cl.Cl.c1cc(-c2ccc(-c3ccc(C4=NC5CCCCC5N4)cc3)o2)ccc1C1=NC2CCCCC2N1` (configuration not stated) the IC50 [2] was 3 µM, the “No. of dead animals” value (Pneumocystis carinii [8]) was 1 and the IC50 (Giardia intestinalis) was 4000 nM. The Control (Pneumocystis carinii [9]) was 80.5%.

`CCN1CCN=C1c1ccc(-c2ccc(-c3ccc(C4=NCCN4CC)cc3)o2)cc1.Cl.Cl` gave an IC50 [2] of 25 µM and an IC50 (Giardia intestinalis) of 3300 nM.

With `Cl.Cl.c1cc(-c2ccc(-c3ccc(C4=NCCCN4)cc3)o2)ccc1C1=NCCCN1` the IC50 [2] was 0.5 µM, the “No. of dead animals” value (Pneumocystis carinii [10]) was 2 and the IC50 (Giardia intestinalis) was 85 nM. It also gave a Control (Pneumocystis carinii [11]) of 0.4%.

`Cl.Cl.N=C(N)c1ccc(-c2ccc(-c3ccc(C(=N)N)cc3)o2)cc1` was tested, and the Control (Pneumocystis carinii [12]) was 2.1%, the “No. of dead animals” value (Pneumocystis carinii [13]) was 0 and the Control (Pneumocystis carinii [14]) was 55.9%. For the same compound, the Control (Pneumocystis carinii [15]) was 8.3%, the Control (Pneumocystis carinii [16]) was 28.4% and the “No. of dead animals” value (Pneumocystis carinii [17]) was 0. For the same compound, the “No. of dead animals” value (Pneumocystis carinii [18]) was 0, the “No. of dead animals” value (Pneumocystis carinii [19]) was 0 and the “No. of dead animals” value (Pneumocystis carinii [20]) was 0. For the same compound, the Control (Pneumocystis carinii [21]) was 4.8%.

`N[C+](N)c1ccc(-c2ccc(-c3ccc([C+](N)N)cc3)o2)cc1` was tested, and the IC50 (Giardia intestinalis) was 440 nM.

`Cl.c1cc(-c2ccc(-c3ccc(C4=NCCN4)cc3)o2)ccc1C1=NCCN1` was tested, and the IC50 [2] was 3 µM, the IC50 (Giardia intestinalis) was 1950 nM and the Control (Pneumocystis carinii [22]) was 35.4%. The Toxicity (Pneumocystis carinii [23]) was 2 number of dead animals.

For `N=C(N)c1ccc(OCCCCCOc2ccc(C(=N)N)cc2)cc1` [PENTAMIDINE], the “No. of dead animals” value (Pneumocystis carinii [24]) was 2 and the Control (Pneumocystis carinii [25]) was 3.66%.
